{"source": "ChEMBL document CHEMBL4689842", "about": "“EUbOPEN Chemogenomics Library wave 1” (2021)", "tested_on": "HEK-293T", "test": "Multiplex assay against HEK293T;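 for Population Tubulin-Different-Phenotype (%): share of the cells with healthy nuclei that show this phenotype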", "assay_type": "toxicity, cell-based", "conditions": "human", "in_short": "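Live cells were stained at seeding with Hoechst33342, BioTracker Green Microtubule Cytoskeleton Dye, MitoTracker Red and Annexin V Alexa Fluor 680. Following compound addition, they were imaged on a CQ1 microscope at 37°C and 5% CO2 and gated by CellPathfinder machine learning into Hoechst high-intensity objects or normal cells, with normal cells split into healthy, pyknosed or fragmented nuclei and pyknosed cells into mitotic or apoptotic. Tubulin, mitochondrial-mass and membrane-permeability phenotypes are per cents of healthy-nucleus cells.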", "key": {"[1]": {"conditions": "12 h, 1 µM, compound concentration 1 uM, replicate 1"}, "[2]": {"conditions": "12 h, 1 µM, compound concentration 1 uM, replicate 2"}, "[3]": {"conditions": "12 h, 10 µM, compound concentration 10 uM, replicate 1"}, "[4]": {"conditions": "12 h, 10 µM, compound concentration 10 uM, replicate 2"}, "[5]": {"conditions": "24 h, 1 µM, compound concentration 1 uM, replicate 1"}, "[6]": {"conditions": "24 h, 1 µM, compound concentration 1 uM, replicate 2"}, "[7]": {"conditions": "24 h, 10 µM, compound concentration 10 uM, replicate 1"}, "[8]": {"conditions": "24 h, 10 µM, compound concentration 10 uM, replicate 2"}, "[9]": {"conditions": "48 h, 1 µM, compound concentration 1 uM, replicate 1"}, "[10]": {"conditions": "48 h, 1 µM, compound concentration 1 uM, replicate 2"}, "[11]": {"conditions": "48 h, 10 µM, compound concentration 10 uM, replicate 1"}, "[12]": {"conditions": "48 h, 10 µM, compound concentration 10 uM, replicate 2"}}, "note": "Values joined by “and” are separate entries in the source; they are usually repeats but may differ in a detail not shown here. Equal values may be shown once."}
{"smiles": "CS(=O)(=O)N1CCCC(NC(=O)[C@H](CCC2CCCCC2)NC(=O)c2ccc(CNC(=O)c3cnc4ccccn34)cc2)C1", "note": "(some centres undefined) [SR-302]", "values": [{"measurement": "Population Apoptotic (%)", "setting": "[1]", "value": "40% [middle of 4 runs]"}, {"measurement": "Population Fragmented Nuclei (%)", "setting": "[1]", "value": "13% [middle of 4 runs]"}, {"measurement": "Population Hoechst High Intensity Objects (%)", "setting": "[1]", "value": "14% [middle of 4 runs]"}, {"measurement": "Population Membrane Permeable-Phenotype (%)", "setting": "[1]", "value": "3% and 2%"}, {"measurement": "Population Mitotic Cells (%)", "setting": "[1]", "value": "65% [middle of 4 runs]"}, {"measurement": "Population Normal (%)", "setting": "[1]", "value": "86% and 85% and 81%"}, {"measurement": "Total Cell Count", "setting": "[1]", "value": "519 [middle of 4 runs]"}, {"measurement": "Population Apoptotic (%)", "setting": "[2]", "value": "17% [middle of 4 runs]"}, {"measurement": "Population Fragmented Nuclei (%)", "setting": "[2]", "value": "8% and 5%"}, {"measurement": "Population Healthy Nuclei (%)", "setting": "[2]", "value": "48% [middle of 4 runs]"}, {"measurement": "Population Hoechst High Intensity Objects (%)", "setting": "[2]", "value": "6% and 3% and 2%"}, {"measurement": "Population Mitotic Cells (%)", "setting": "[2]", "value": "88% [middle of 4 runs]"}, {"measurement": "Population Normal (%)", "setting": "[2]", "value": "93% and 96% and 97%"}, {"measurement": "Population Apoptotic (%)", "setting": "[3]", "value": "65% [middle of 4 runs]"}, {"measurement": "Population Fragmented Nuclei (%)", "setting": "[3]", "value": "13% and 12% and 16%"}, {"measurement": "Population Hoechst High Intensity Objects (%)", "setting": "[3]", "value": "16% [middle of 4 runs]"}, {"measurement": "Population Membrane Permeable-Phenotype (%)", "setting": "[3]", "value": "7% and 4% and 3%"}, {"measurement": "Population Mitotic Cells (%)", "setting": "[3]", "value": "35% [middle of 4 runs]"}, {"measurement": "Population Normal (%)", "setting": "[3]", "value": "85% and 83% and 77% and 86%"}, {"measurement": "Total Cell Count", "setting": "[3]", "value": "331 [middle of 4 runs]"}, {"measurement": "Population Healthy Nuclei (%)", "setting": "[4]", "value": "30% and 36% and 87%"}, {"measurement": "Population Membrane Permeable-Phenotype (%)", "setting": "[4]", "value": "12% and 8%"}, {"measurement": "Population Mitotic Cells (%)", "setting": "[4]", "value": "52% [middle of 4 runs]"}, {"measurement": "Population Normal (%)", "setting": "[4]", "value": "95% and 90% and 94% and 97%"}, {"measurement": "Population Tubulin-Different-Phenotype (%)", "setting": "[4]", "value": "93% [middle of 4 runs]"}, {"measurement": "Population Apoptotic (%)", "setting": "[5]", "value": "52% [middle of 4 runs]"}, {"measurement": "Population Fragmented Nuclei (%)", "setting": "[5]", "value": "13% [middle of 4 runs]"}, {"measurement": "Population Hoechst High Intensity Objects (%)", "setting": "[5]", "value": "15% and 14% and 24%"}, {"measurement": "Population Membrane Permeable-Phenotype (%)", "setting": "[5]", "value": "4% and 3% and 2%"}, {"measurement": "Population Mitotic Cells (%)", "setting": "[5]", "value": "64% [middle of 4 runs]"}, {"measurement": "Population Normal (%)", "setting": "[5]", "value": "84% and 85% and 75%"}, {"measurement": "Population Healthy Nuclei (%)", "setting": "[6]", "value": "65% [middle of 4 runs]"}, {"measurement": "Population Membrane Permeable-Phenotype (%)", "setting": "[6]", "value": "11% and 7% and 5%"}, {"measurement": "Population Mitotic Cells (%)", "setting": "[6]", "value": "76% and 75% and 93%"}, {"measurement": "Population Normal (%)", "setting": "[6]", "value": "95% and 97% and 96% and 98%"}, {"measurement": "Population Apoptotic (%)", "setting": "[7]", "value": "63% and 66% and 26%"}, {"measurement": "Population Fragmented Nuclei (%)", "setting": "[7]", "value": "18% [middle of 4 runs]"}, {"measurement": "Population Hoechst High Intensity Objects (%)", "setting": "[7]", "value": "17% [middle of 4 runs]"}, {"measurement": "Population Mitotic Cells (%)", "setting": "[7]", "value": "36% and 33% and 73%"}, {"measurement": "Population Normal (%)", "setting": "[7]", "value": "82% and 84% and 81% and 89%"}, {"measurement": "Total Cell Count", "setting": "[7]", "value": "335 [middle of 4 runs]"}, {"measurement": "Population Fragmented Nuclei (%)", "setting": "[8]", "value": "3% and 6%"}, {"measurement": "Population Healthy Nuclei (%)", "setting": "[8]", "value": "44% and 77% and 50%"}, {"measurement": "Population Membrane Permeable-Phenotype (%)", "setting": "[8]", "value": "13% and 6% and 5%"}, {"measurement": "Population Mitotic Cells (%)", "setting": "[8]", "value": "94% and 46% and 37%"}, {"measurement": "Population Normal (%)", "setting": "[8]", "value": "98% and 97% and 91% and 95%"}, {"measurement": "Population Tubulin-Different-Phenotype (%)", "setting": "[8]", "value": "56% and 88% and 94%"}, {"measurement": "Population Apoptotic (%)", "setting": "[9]", "value": "46% and 31% and 58%"}, {"measurement": "Population Fragmented Nuclei (%)", "setting": "[9]", "value": "25% and 16% and 23%"}, {"measurement": "Population Healthy Nuclei (%)", "setting": "[9]", "value": "24% and 43% and 23%"}, {"measurement": "Population Hoechst High Intensity Objects (%)", "setting": "[9]", "value": "11% and 24%"}, {"measurement": "Population Membrane Permeable-Phenotype (%)", "setting": "[9]", "value": "1% and 0%"}, {"measurement": "Population Mitochondria Different-Phenotype (%)", "setting": "[9]", "value": "42% and 44% and 58%"}, {"measurement": "Population Mitotic Cells (%)", "setting": "[9]", "value": "53% and 68% and 41%"}, {"measurement": "Population Normal (%)", "setting": "[9]", "value": "88% and 76%"}, {"measurement": "Population Pyknosed Nuclei (%)", "setting": "[9]", "value": "49% and 40% and 53%"}, {"measurement": "Population Tubulin-Different-Phenotype (%)", "setting": "[9]", "value": "18% and 29% and 41%"}, {"measurement": "Total Cell Count", "setting": "[9]", "value": "293 and 638 and 325"}, {"measurement": "Population Apoptotic (%)", "setting": "[10]", "value": "30% and 16% and 25%"}, {"measurement": "Population Fragmented Nuclei (%)", "setting": "[10]", "value": "5% and 6% and 7%"}, {"measurement": "Population Healthy Nuclei (%)", "setting": "[10]", "value": "81% and 84% and 82%"}, {"measurement": "Population Hoechst High Intensity Objects (%)", "setting": "[10]", "value": "5% and 4%"}, {"measurement": "Population Membrane Permeable-Phenotype (%)", "setting": "[10]", "value": 3, "unit": "%"}, {"measurement": "Population Mitochondria Different-Phenotype (%)", "setting": "[10]", "value": "9% and 8% and 10%"}, {"measurement": "Population Mitotic Cells (%)", "setting": "[10]", "value": "69% and 83% and 74%"}, {"measurement": "Population Normal (%)", "setting": "[10]", "value": "94% and 95%"}, {"measurement": "Population Pyknosed Nuclei (%)", "setting": "[10]", "value": "12% and 9% and 10%"}, {"measurement": "Population Tubulin-Different-Phenotype (%)", "setting": "[10]", "value": "16% and 27%"}, {"measurement": "Total Cell Count", "setting": "[10]", "value": "344 and 689 and 583"}, {"measurement": "Population Apoptotic (%)", "setting": "[11]", "value": "64% and 65% and 62%"}, {"measurement": "Population Fragmented Nuclei (%)", "setting": "[11]", "value": "23% and 21% and 33%"}, {"measurement": "Population Healthy Nuclei (%)", "setting": "[11]", "value": "18% and 20% and 19%"}, {"measurement": "Population Hoechst High Intensity Objects (%)", "setting": "[11]", "value": "22% and 18%"}, {"measurement": "Population Membrane Permeable-Phenotype (%)", "setting": "[11]", "value": "3% and 0%"}, {"measurement": "Population Mitochondria Different-Phenotype (%)", "setting": "[11]", "value": "90% and 100% and 97%"}, {"measurement": "Population Mitotic Cells (%)", "setting": "[11]", "value": "35% and 34% and 37%"}, {"measurement": "Population Normal (%)", "setting": "[11]", "value": "77% and 81%"}, {"measurement": "Population Pyknosed Nuclei (%)", "setting": "[11]", "value": "58% and 57% and 47%"}, {"measurement": "Population Tubulin-Different-Phenotype (%)", "setting": "[11]", "value": "96% and 95%"}, {"measurement": "Total Cell Count", "setting": "[11]", "value": "360 and 347 and 256"}, {"measurement": "Population Apoptotic (%)", "setting": "[12]", "value": "61% and 73% and 52%"}, {"measurement": "Population Fragmented Nuclei (%)", "setting": "[12]", "value": "4% and 5% and 8%"}, {"measurement": "Population Healthy Nuclei (%)", "setting": "[12]", "value": "69% and 75% and 71%"}, {"measurement": "Population Membrane Permeable-Phenotype (%)", "setting": "[12]", "value": 1, "unit": "%"}, {"measurement": "Population Mitochondria Different-Phenotype (%)", "setting": "[12]", "value": "89% and 83%"}, {"measurement": "Population Mitotic Cells (%)", "setting": "[12]", "value": "38% and 26% and 47%"}, {"measurement": "Population Normal (%)", "setting": "[12]", "value": "97% and 95% and 92%"}, {"measurement": "Population Pyknosed Nuclei (%)", "setting": "[12]", "value": "26% and 19%"}, {"measurement": "Total Cell Count", "setting": "[12]", "value": "310 and 372 and 210"}]}
